Laboratory results from ChEMBL document CHEMBL2401700, “Discovery of TD-8954, a clinical stage 5-HT(4) receptor agonist with gastrointestinal prokinetic properties” (Bioorg Med Chem Lett, 2013).

Experiments:
[1] = molecular target: T1, 5-hydroxytryptamine receptor 3A (Homo sapiens, UniProt P46098); experiment: Binding affinity to human recombinant 5HT3 receptor
T1 sequence (P46098 whole entry): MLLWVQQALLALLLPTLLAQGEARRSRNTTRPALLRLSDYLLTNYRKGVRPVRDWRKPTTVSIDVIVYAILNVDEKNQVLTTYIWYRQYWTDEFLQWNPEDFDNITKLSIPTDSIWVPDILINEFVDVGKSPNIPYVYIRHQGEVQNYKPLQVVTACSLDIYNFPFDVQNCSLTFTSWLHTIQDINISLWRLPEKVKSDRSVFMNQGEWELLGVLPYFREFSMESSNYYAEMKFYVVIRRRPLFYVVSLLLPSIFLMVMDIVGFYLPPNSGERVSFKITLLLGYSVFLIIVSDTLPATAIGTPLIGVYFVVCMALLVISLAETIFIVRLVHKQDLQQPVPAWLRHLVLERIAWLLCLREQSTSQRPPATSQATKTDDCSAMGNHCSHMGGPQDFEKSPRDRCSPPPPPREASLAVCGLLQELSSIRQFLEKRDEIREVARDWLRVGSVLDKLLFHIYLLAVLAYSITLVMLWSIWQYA

[2] = molecular target: T2, 5-hydroxytryptamine receptor 4 (Homo sapiens, UniProt Q13639); experiment: Binding affinity to human recombinant 5HT4 receptor
T2 sequence (Q13639 whole entry): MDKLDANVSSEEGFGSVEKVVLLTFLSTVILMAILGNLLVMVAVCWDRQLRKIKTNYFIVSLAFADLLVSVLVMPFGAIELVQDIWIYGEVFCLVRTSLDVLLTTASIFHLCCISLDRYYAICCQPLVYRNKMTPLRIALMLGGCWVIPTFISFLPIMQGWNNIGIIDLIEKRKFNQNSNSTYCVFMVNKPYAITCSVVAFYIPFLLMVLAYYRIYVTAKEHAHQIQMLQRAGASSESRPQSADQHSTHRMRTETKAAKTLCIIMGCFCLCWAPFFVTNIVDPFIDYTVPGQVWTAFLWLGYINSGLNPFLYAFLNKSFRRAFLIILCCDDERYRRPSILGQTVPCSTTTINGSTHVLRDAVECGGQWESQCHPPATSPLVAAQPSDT

[3] = molecular target: T2, 5-hydroxytryptamine receptor 4; experiment: Agonist activity at human recombinant 5HT4 receptor assessed as cAMP accumulation; type: functional
In short: (§1)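 cAMP accumulation in cells expressing human recombinant 5-HT4 receptor, reported as pEC50 with intrinsic activity as % of the maximum response achieved by 5-HT.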

[4] = molecular target: T2, 5-hydroxytryptamine receptor 4; experiment: Agonist activity at human recombinant 5HT4 receptor assessed as cAMP accumulation relative to 5-HT; type: functional; in short: as §1
[5] = molecular target: 5-hydroxytryptamine receptor 2A (Homo sapiens, UniProt P28223); experiment: Binding affinity to serotonin 5-HT2A receptor (unknown origin)
Chain of 5-hydroxytryptamine receptor 2A (P28223 whole entry): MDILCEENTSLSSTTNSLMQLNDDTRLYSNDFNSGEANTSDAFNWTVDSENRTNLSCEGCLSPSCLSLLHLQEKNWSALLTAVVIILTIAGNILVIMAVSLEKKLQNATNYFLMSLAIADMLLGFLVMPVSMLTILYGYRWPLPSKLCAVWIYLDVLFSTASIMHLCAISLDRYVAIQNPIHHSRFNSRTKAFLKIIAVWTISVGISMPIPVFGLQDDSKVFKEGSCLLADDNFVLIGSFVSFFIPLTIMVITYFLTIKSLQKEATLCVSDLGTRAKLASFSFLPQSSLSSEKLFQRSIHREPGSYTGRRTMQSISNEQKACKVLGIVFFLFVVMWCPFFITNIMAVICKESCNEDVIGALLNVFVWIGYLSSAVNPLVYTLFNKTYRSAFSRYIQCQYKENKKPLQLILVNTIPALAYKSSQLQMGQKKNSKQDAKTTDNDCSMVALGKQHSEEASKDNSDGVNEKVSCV

Rattus norvegicus = experiment: Agonist activity at 5HT4 receptor in ID dosed rat assessed as dose required to cause esophageal relaxation of 0.1 mm; type: functional
In short: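 Anesthetized rats dosed intraduodenally over about 0.01–10 mg/kg. Esophageal relaxation was tracked by digital sonomicrometry as the change in inter-crystal distance (mm), n = 4–6. An ED50 was derived from the dose–response, and the dose giving a 0.1 mm relaxation response was calculated.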

[6] = Cardiotoxicity in dog coronary artery assessed as coronary artery constriction; type: toxicity, tissue-based, Canis lupus familiaris
[7] = molecular target: T3, 5-hydroxytryptamine receptor 2C (Homo sapiens, UniProt P28335); experiment: Binding affinity to serotonin 5-HT2C receptor (unknown origin)
T3 sequence (P28335 whole entry): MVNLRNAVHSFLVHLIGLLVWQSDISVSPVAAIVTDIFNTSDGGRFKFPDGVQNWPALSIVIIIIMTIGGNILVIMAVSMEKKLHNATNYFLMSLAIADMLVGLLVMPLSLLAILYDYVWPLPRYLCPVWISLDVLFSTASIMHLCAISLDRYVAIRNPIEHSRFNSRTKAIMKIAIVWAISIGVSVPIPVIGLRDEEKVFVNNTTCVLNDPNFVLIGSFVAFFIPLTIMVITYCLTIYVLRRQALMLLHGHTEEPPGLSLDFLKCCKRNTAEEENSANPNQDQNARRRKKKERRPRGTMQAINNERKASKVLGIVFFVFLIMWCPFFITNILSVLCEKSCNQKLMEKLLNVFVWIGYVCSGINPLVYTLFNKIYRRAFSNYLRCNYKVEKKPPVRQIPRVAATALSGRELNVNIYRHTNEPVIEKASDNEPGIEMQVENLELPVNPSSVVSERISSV

[8] = Half life in rat liver micrososmes; type: ADME, Microsome; settings: liver microsomes
[9] = molecular target: 5-hydroxytryptamine receptor 2B (Homo sapiens, UniProt P41595); experiment: Binding affinity to serotonin 5-HT2B receptor (unknown origin)
Chain of 5-hydroxytryptamine receptor 2B (P41595 whole entry): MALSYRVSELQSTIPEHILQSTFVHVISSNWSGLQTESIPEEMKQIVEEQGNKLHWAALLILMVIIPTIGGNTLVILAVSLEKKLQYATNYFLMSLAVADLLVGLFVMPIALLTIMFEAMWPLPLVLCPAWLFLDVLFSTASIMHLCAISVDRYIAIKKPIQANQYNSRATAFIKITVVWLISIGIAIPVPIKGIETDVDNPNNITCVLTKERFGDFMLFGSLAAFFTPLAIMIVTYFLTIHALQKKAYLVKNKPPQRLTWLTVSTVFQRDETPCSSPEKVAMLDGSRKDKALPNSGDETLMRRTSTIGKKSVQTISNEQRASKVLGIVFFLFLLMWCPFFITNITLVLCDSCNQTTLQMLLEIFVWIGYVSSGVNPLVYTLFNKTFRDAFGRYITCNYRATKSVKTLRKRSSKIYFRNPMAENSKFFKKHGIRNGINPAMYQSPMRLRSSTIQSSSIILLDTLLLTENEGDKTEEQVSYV

[10] = molecular target: 5-hydroxytryptamine receptor 1D (Homo sapiens, UniProt P28221); experiment: Binding affinity to serotonin 5-HT1D receptor (unknown origin)
Chain of 5-hydroxytryptamine receptor 1D (P28221 whole entry): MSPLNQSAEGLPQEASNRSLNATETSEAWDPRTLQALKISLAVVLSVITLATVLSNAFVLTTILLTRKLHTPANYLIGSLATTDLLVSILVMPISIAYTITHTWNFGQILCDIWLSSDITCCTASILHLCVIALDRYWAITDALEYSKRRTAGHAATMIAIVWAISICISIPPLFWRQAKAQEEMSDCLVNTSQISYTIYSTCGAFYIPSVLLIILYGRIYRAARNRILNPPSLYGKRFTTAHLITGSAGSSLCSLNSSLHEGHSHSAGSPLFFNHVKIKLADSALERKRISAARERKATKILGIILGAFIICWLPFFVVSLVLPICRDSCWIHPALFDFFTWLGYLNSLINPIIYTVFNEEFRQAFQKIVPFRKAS

[11] = molecular target: T4, 5-hydroxytryptamine receptor 7 (Homo sapiens, UniProt P34969); experiment: Binding affinity to serotonin 5-HT7 receptor (unknown origin)
T4 sequence (P34969 whole entry): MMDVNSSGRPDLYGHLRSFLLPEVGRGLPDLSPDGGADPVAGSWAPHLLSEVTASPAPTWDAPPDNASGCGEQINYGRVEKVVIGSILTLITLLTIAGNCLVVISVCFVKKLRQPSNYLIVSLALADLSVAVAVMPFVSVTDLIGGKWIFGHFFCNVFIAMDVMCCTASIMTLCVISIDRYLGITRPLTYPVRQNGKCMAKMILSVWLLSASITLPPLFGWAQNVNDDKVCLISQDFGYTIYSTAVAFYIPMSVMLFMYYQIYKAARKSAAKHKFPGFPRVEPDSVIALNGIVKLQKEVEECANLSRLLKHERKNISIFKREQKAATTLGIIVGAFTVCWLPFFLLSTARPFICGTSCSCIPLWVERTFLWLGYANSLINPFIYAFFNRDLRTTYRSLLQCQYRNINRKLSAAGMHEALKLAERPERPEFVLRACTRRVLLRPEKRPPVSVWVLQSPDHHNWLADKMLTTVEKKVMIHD

hERG (KCNH2) = hERG (KCNH2) (Homo sapiens, UniProt Q12809); experiment: Inhibition of human ERG channel at 3 uM
Chain of hERG (KCNH2) (Q12809 whole entry): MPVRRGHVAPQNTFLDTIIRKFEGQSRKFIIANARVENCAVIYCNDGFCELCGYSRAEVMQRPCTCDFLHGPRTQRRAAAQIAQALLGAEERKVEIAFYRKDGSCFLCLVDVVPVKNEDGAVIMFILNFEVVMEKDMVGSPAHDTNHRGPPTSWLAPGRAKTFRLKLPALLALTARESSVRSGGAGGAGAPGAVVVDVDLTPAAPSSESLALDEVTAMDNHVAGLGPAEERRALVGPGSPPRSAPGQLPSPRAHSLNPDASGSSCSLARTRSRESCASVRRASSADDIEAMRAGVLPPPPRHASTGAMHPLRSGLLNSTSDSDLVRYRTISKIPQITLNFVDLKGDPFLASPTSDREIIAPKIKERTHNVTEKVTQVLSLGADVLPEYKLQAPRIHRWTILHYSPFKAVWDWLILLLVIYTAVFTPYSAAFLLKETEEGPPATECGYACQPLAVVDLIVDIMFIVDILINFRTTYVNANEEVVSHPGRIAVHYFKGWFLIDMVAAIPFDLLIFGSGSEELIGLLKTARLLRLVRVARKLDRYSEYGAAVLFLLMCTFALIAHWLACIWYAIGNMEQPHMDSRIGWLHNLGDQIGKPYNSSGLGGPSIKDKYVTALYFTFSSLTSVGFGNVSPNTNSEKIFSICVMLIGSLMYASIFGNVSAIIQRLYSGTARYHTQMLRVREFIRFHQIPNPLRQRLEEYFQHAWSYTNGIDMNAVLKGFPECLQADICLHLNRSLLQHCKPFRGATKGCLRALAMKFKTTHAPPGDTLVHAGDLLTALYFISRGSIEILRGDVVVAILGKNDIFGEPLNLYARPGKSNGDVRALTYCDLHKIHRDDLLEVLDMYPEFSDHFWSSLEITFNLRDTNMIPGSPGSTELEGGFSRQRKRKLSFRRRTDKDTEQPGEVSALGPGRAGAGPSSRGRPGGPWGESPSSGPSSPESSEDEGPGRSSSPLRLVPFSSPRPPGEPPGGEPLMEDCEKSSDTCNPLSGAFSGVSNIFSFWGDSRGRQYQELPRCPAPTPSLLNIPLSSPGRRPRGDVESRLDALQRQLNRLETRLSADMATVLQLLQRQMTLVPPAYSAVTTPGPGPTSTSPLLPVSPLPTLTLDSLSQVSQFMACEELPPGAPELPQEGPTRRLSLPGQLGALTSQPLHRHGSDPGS

[12] = Permeability across human Caco2 cells; type: ADME, cell-based; settings: Caco-2, read-out: Kp
[13] = molecular target: T4, 5-hydroxytryptamine receptor 7; experiment: Binding affinity to human serotonin 5-HT7 receptor
[14] = molecular target: T1, 5-hydroxytryptamine receptor 3A; experiment: Binding affinity to serotonin 5-HT3 receptor (unknown origin)
[15] = molecular target: T5, 5-hydroxytryptamine receptor 1A (Homo sapiens, UniProt P08908); experiment: Binding affinity to human serotonin 5-HT1A receptor
T5 sequence (P08908 whole entry): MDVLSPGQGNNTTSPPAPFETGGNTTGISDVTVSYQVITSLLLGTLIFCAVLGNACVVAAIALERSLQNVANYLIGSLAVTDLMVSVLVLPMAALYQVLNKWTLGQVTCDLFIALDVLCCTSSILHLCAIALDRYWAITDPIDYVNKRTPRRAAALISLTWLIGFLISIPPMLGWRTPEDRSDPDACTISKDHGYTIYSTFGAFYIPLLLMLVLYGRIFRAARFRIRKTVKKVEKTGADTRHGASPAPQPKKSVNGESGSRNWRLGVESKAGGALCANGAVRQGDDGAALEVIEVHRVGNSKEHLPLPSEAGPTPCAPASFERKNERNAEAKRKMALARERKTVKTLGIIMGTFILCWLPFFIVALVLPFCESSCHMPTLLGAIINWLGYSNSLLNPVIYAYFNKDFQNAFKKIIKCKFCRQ

Row | SMILES | Ki [1] [nM] | Ki [2] [nM] | EC50 [3] [nM] | Intrinsic activity [4] [%] | half-life [8] [h] | Papp [12] [×10⁻⁶ cm/s] | other results
1 | CS(=O)(=O)N1CCN(CC(O)CN2CCC(NC(=O)c3cccc4[nH]cnc34)CC2)CC1 (stereo not given) | 63100 | 251 | 631 | 7 | – | – | –
2 | CCCCCNC(=N)N/N=C/c1c[nH]c2ccc(OC)cc12 [TEGASEROD] | 2510 | – | – | – | > 1.5 | – | Ki [5]: < 100 nM; Activity (Rattus norvegicus): 2.43 mg/kg; Activity [6]: Toxic; Ki [7]: < 100 nM; Ki [9]: < 2 nM; Ki [10]: < 100 nM; Ki [11]: < 100 nM
3 | CC(F)(F)c1nc2c(C(=O)NCC3CCN(CC(O)CN4CCN(S(C)(=O)=O)CC4)CC3)cccc2[nH]1 (stereo not given) | – | – | – | 59 | – | – | –
4 | CC(=O)N1CCN(CCN2CCC(CNC(=O)c3cccc4[nH]c(C(C)C)nc34)CC2)CC1 | – | – | – | 76 | – | – | –
5 | CC(=O)N1CCN(CCN2CCC(CNC(=O)c3cccc4nc(C(C)C)[nH]c34)CC2)CC1 | 39800 | 5.01 | 3.16 | – | > 1.5 | – | –
6 | CS(=O)(=O)N1CCN(CC(O)CN2CCC(CNC(=O)c3cccc4nc[nH]c34)CC2)CC1 (stereo not given) | 50100 | 6.31 | 10 | – | – | – | –
7 | CC(C)c1nc2c(C(=O)NCC3CCN(CC(O)CN4CCN(S(C)(=O)=O)CC4)CC3)cc(Cl)cc2[nH]1 (stereo not given) | 1260 | 0.316 | – | 0 | – | – | –
8 | CC(=O)N(C)CC(O)CN1CCC(CNC(=O)c2cccc3[nH]c(C(C)C)nc23)CC1 (stereo not given) | – | – | – | 64 | – | – | –
9 | CCc1nc2c(C(=O)NCC3CCN(CC(O)CN4CCN(S(C)(=O)=O)CC4)CC3)cccc2[nH]1 (stereo not given) | 79400 | 0.501 | 1 | 22 | – | – | –
10 | CC(C)c1nc2c(C(=O)NCC3CCN(CC4CCN(S(C)(=O)=O)CC4)CC3)cccc2[nH]1 | 100000 | 0.501 | 1 | 63 | 1.47 | 5 | inhibition at 3 µM (hERG (KCNH2)): 8%
11 | CC(C)c1nc2c(C(=O)NCC3CCN(CC(O)CN(C)S(C)(=O)=O)CC3)cccc2[nH]1 (stereo not given) | – | – | – | 83 | – | – | –
12 | CS(=O)(=O)N1CCN(CC(O)CN2[C@@H]3CC[C@H]2C[C@@H](NC(=O)c2cccc4nc[nH]c24)C3)CC1 (stereo not given in full) | 20000 | 316 | 251 | – | – | – | –
13 | CC(C)(C)c1nc2c(C(=O)NCC3CCN(CC(O)CN4CCN(S(C)(=O)=O)CC4)CC3)cccc2[nH]1 (stereo not given) | – | – | – | 94 | – | – | –
14 | CS(=O)(=O)N1CCN(CC(O)CN2CCC(CNC(=O)c3cccc4[nH]c(-c5ccccc5)nc34)CC2)CC1 (stereo not given) | 15800 | 1.26 | 1.58 | 41 | – | – | –
15 | COC(=O)N(C)CC(O)CN1CCC(CNC(=O)c2cccc3nc(C(C)C)[nH]c23)CC1 (stereo not given) | 50100 | 3.98 | 2 | – | 1.32 | 2 | –
16 | CC(=O)N1CCC(CN2CCC(CNC(=O)c3cccc4[nH]c(C(C)C)nc34)CC2)CC1 | 100000 | 1 | 1.58 | 87 | > 1.5 | 6 | inhibition at 3 µM (hERG (KCNH2)): 22%
17 | CS(=O)(=O)N1CCN(CC(O)CN2[C@@H]3CC[C@H]2C[C@@H](NC(=O)c2cccc4[nH]cnc24)C3)CC1 (stereo not given in full) | – | – | – | 54 | – | – | –
18 | CC(=O)N(C)CC(O)CN1CCC(CNC(=O)c2cccc3nc(C(C)C)[nH]c23)CC1 (stereo not given) | 63100 | 3.98 | 1.58 | – | > 1.5 | – | –
19 | CC(C)c1nc2c(C(=O)NCC3CCN(CCN4CCN(S(C)(=O)=O)CC4)CC3)cccc2[nH]1 | 100000 | 0.794 | 0.794 | 64 | > 1.5 | 4 | –
20 | CS(=O)(=O)N1CCN(CC(O)CN2CCC(CNC(=O)c3cccc4[nH]cnc34)CC2)CC1 (stereo not given) | – | – | – | 6 | – | – | –
21 | CC(C)(C)c1nc2cccc(C(=O)NCC3CCN(CC(O)CN4CCN(S(C)(=O)=O)CC4)CC3)c2[nH]1 (stereo not given) | 39800 | 12.6 | 3.16 | – | > 1.5 | 0.5 | –
22 | CC(C)c1nc2cccc(C(=O)NCC3CCN(CC(O)CN(C)S(C)(=O)=O)CC3)c2[nH]1 (stereo not given) | 79400 | 1.26 | 0.398 | – | > 1.5 | 1 | –
23 | CS(=O)(=O)N1CCN(CC(O)CN2CCC(CNC(=O)c3cccc4[nH]c(C5CC5)nc34)CC2)CC1 (stereo not given) | 50100 | 0.501 | 0.631 | 64 | > 1.5 | 2.1 | –
24 | COC(=O)N1CCN(CCN2CCC(CNC(=O)c3cccc4[nH]c(C(C)C)nc34)CC2)CC1 | 79400 | 1.58 | 1.58 | 72 | > 1.5 | 9 | –
25 | CC(C)c1nc2c(C(=O)NCC3CCN(CC(O)CN4CCN(S(C)(=O)=O)CC4)CC3)cccc2[nH]1 (stereo not given) | 79400 | 0.501 | 0.631 | 61 | > 1.5 | 0.2 | inhibition at 3 µM (hERG (KCNH2)): 5%
26 | CC(F)(F)c1nc2cccc(C(=O)NCC3CCN(CC(O)CN4CCN(S(C)(=O)=O)CC4)CC3)c2[nH]1 (stereo not given) | 7940 | 2 | 0.794 | – | – | – | –
27 | COc1cc(N)c(Cl)cc1C(=O)NC1CCN(CCCOc2ccc(F)cc2)CC1OC (racemic) [CISAPRIDE] | 2000 | – | – | 71 | 0.783 | – | Ki [13]: 1000 nM; Activity (Rattus norvegicus): 2.66 mg/kg; Ki [14]: 2000 nM; Ki [15]: 794 nM
28 | COC(=O)N(C)CC(O)CN1CCC(CNC(=O)c2cccc3[nH]c(C(C)C)nc23)CC1 (stereo not given) | – | – | – | 64 | – | – | –
